Data reported in ChEMBL document CHEMBL5724801, “EUbOPEN Chemogenomics Library - Multiplex” (2024).
Several values for one entry are separate records, joined by “and”; a condition that tells them apart may be missing. Equal entries are not always repeated.

Tested on: Fibroblast
Experiment: Multiplex assay against human fibroblast
Assay type: toxicity, cell-based
Procedure, shortened: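 Live cells carried four stains from seeding: Hoechst33342, BioTracker Green Microtubule Cytoskeleton Dye, MitoTracker Red and Annexin V Alexa Fluor 680. They were imaged on a CQ1 microscope at 37°C and 5% CO2 after compound addition. Using CellPathfinder machine-learning gating, cells were split into Hoechst high-intensity objects or normal cells, normal cells into healthy, pyknosed or fragmented nuclei, and pyknosed cells into mitotic or apoptotic; tubulin, mitochondrial-mass and membrane-permeability phenotypes are per cents of healthy-nucleus cells.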

[1] = 12 h, 1 µM, compound concentration 1 uM
[2] = 12 h, 10 µM, compound concentration 10 uM
[3] = 24 h, 1 µM, compound concentration 1 uM
[4] = 24 h, 10 µM, compound concentration 10 uM
[5] = 48 h, 1 µM, compound concentration 1 uM
[6] = 48 h, 10 µM, compound concentration 10 uM

SMILES: O=c1ccc2ccc(OCCCCN3CCN(c4cccc5sccc45)CC3)cc2[nH]1 [BREXPIPRAZOLE]
- Population Apoptotic (%) [1]: 56% and 48%
- Population Fragmented Nuclei (%) [1]: 17% and 33%
- Population Healthy Nuclei (%) [1]: 62% and 44%
- Population Hoechst High Intensity Objects (%) [1]: 2% and 5%
- Population Membrane Permeable-Phenotype (%) [1]: 0% and 2%
- Population Mitochondria Different-Phenotype (%) [1]: 5% and 15%
- Population Mitotic Cells (%) [1]: 44% and 51%
- Population Normal (%) [1]: 97% and 94%
- Population Pyknosed Nuclei (%) [1]: 20% and 21%
- Population Tubulin-Different-Phenotype (%) [1]: 41% and 73%
- Total Cell Count [1]: 126 and 169
- Population Apoptotic (%) [2]: 68% and 45%
- Population Fragmented Nuclei (%) [2]: 16% and 30%
- Population Healthy Nuclei (%) [2]: 64% and 49%
- Population Hoechst High Intensity Objects (%) [2]: 1% and 11%
- Population Membrane Permeable-Phenotype (%) [2]: 0% and 2%
- Population Mitochondria Different-Phenotype (%) [2]: 39% and 25%
- Population Mitotic Cells (%) [2]: 31% and 54%
- Population Normal (%) [2]: 98% and 88%
- Population Pyknosed Nuclei (%) [2]: 19% and 20%
- Population Tubulin-Different-Phenotype (%) [2]: 83% and 81%
- Total Cell Count [2]: 203 and 243
- Population Apoptotic (%) [3]: 56% and 33%
- Population Fragmented Nuclei (%) [3]: 17% and 32%
- Population Healthy Nuclei (%) [3]: 69% and 52%
- Population Hoechst High Intensity Objects (%) [3]: 1% and 3%
- Population Membrane Permeable-Phenotype (%) [3]: 0% and 2%
- Population Mitochondria Different-Phenotype (%) [3]: 8% and 14%
- Population Mitotic Cells (%) [3]: 43% and 66%
- Population Normal (%) [3]: 98% and 96%
- Population Pyknosed Nuclei (%) [3]: 13% and 14%
- Population Tubulin-Different-Phenotype (%) [3]: 43% and 76%
- Total Cell Count [3]: 122 and 173
- Population Apoptotic (%) [4]: 58% and 65%
- Population Fragmented Nuclei (%) [4]: 13% and 30%
- Population Healthy Nuclei (%) [4]: 54% and 40%
- Population Hoechst High Intensity Objects (%) [4]: 13% and 19%
- Population Membrane Permeable-Phenotype (%) [4]: 0%
- Population Mitochondria Different-Phenotype (%) [4]: 63% and 34%
- Population Mitotic Cells (%) [4]: 41% and 34%
- Population Normal (%) [4]: 86% and 80%
- Population Pyknosed Nuclei (%) [4]: 31% and 28%
- Population Tubulin-Different-Phenotype (%) [4]: 85% and 71%
- Total Cell Count [4]: 218 and 239
- Population Apoptotic (%) [5]: 62% and 60%
- Population Fragmented Nuclei (%) [5]: 24% and 42%
- Population Healthy Nuclei (%) [5]: 62% and 51%
- Population Hoechst High Intensity Objects (%) [5]: 4%
- Population Membrane Permeable-Phenotype (%) [5]: 0% and 1%
- Population Mitochondria Different-Phenotype (%) [5]: 10% and 9%
- Population Mitotic Cells (%) [5]: 37% and 40%
- Population Normal (%) [5]: 95%
- Population Pyknosed Nuclei (%) [5]: 12% and 5%
- Population Tubulin-Different-Phenotype (%) [5]: 52% and 67%
- Total Cell Count [5]: 133 and 175
- Population Apoptotic (%) [6]: 62% and 44%
- Population Fragmented Nuclei (%) [6]: 18% and 30%
- Population Healthy Nuclei (%) [6]: 50% and 43%
- Population Hoechst High Intensity Objects (%) [6]: 34%
- Population Membrane Permeable-Phenotype (%) [6]: 0%
- Population Mitochondria Different-Phenotype (%) [6]: 60% and 20%
- Population Mitotic Cells (%) [6]: 37% and 55%
- Population Normal (%) [6]: 65%
- Population Pyknosed Nuclei (%) [6]: 31% and 26%
- Population Tubulin-Different-Phenotype (%) [6]: 88% and 55%
- Total Cell Count [6]: 208 and 317

SMILES: CCC(=O)OCC(=O)[C@@]1(OC(=O)CC)[C@@H](C)C[C@H]2[C@@H]3CCC4=CC(=O)C=C[C@]4(C)[C@@]3(Cl)[C@@H](O)C[C@@]21C [BECLOMETHASONE DIPROPIONATE]
- Population Apoptotic (%) [1]: 38% and 42%
- Population Fragmented Nuclei (%) [1]: 13% and 30%
- Population Healthy Nuclei (%) [1]: 73% and 40%
- Population Hoechst High Intensity Objects (%) [1]: 3%
- Population Membrane Permeable-Phenotype (%) [1]: 1% and 5%
- Population Mitochondria Different-Phenotype (%) [1]: 2% and 10%
- Population Mitotic Cells (%) [1]: 61% and 57%
- Population Normal (%) [1]: 96%
- Population Pyknosed Nuclei (%) [1]: 13% and 30%
- Population Tubulin-Different-Phenotype (%) [1]: 47% and 63%
- Total Cell Count [1]: 135 and 155
- Population Apoptotic (%) [2]: 40%
- Population Healthy Nuclei (%) [2]: 69% and 42%
- Population Hoechst High Intensity Objects (%) [2]: 8% and 5%
- Population Mitochondria Different-Phenotype (%) [2]: 17% and 20%
- Population Mitotic Cells (%) [2]: 60% and 59%
- Population Normal (%) [2]: 91% and 94%
- Population Pyknosed Nuclei (%) [2]: 20% and 24%
- Population Tubulin-Different-Phenotype (%) [2]: 87% and 94%
- Total Cell Count [2]: 157 and 96
- Population Apoptotic (%) [3]: 50% and 47%
- Population Fragmented Nuclei (%) [3]: 16% and 30%
- Population Healthy Nuclei (%) [3]: 65% and 45%
- Population Hoechst High Intensity Objects (%) [3]: 1% and 6%
- Population Membrane Permeable-Phenotype (%) [3]: 3% and 7%
- Population Mitochondria Different-Phenotype (%) [3]: 2% and 7%
- Population Mitotic Cells (%) [3]: 50% and 52%
- Population Normal (%) [3]: 98% and 93%
- Population Pyknosed Nuclei (%) [3]: 18% and 24%
- Population Tubulin-Different-Phenotype (%) [3]: 34% and 60%
- Total Cell Count [3]: 134 and 150
- Population Apoptotic (%) [4]: 40% and 19%
- Population Fragmented Nuclei (%) [4]: 13% and 38%
- Population Healthy Nuclei (%) [4]: 66% and 40%
- Population Hoechst High Intensity Objects (%) [4]: 6%
- Population Mitochondria Different-Phenotype (%) [4]: 30% and 12%
- Population Mitotic Cells (%) [4]: 59% and 80%
- Population Normal (%) [4]: 93%
- Population Pyknosed Nuclei (%) [4]: 19% and 21%
- Population Tubulin-Different-Phenotype (%) [4]: 86% and 79%
- Total Cell Count [4]: 148 and 104
- Population Apoptotic (%) [5]: 28% and 52%
- Population Fragmented Nuclei (%) [5]: 13% and 31%
- Population Healthy Nuclei (%) [5]: 56% and 41%
- Population Hoechst High Intensity Objects (%) [5]: 3% and 7%
- Population Membrane Permeable-Phenotype (%) [5]: 1% and 5%
- Population Mitochondria Different-Phenotype (%) [5]: 15% and 9%
- Population Mitotic Cells (%) [5]: 71% and 47%
- Population Normal (%) [5]: 96% and 92%
- Population Pyknosed Nuclei (%) [5]: 30% and 27%
- Population Tubulin-Different-Phenotype (%) [5]: 61% and 54%
- Total Cell Count [5]: 132 and 143
- Population Apoptotic (%) [6]: 67% and 37%
- Population Fragmented Nuclei (%) [6]: 21% and 33%
- Population Healthy Nuclei (%) [6]: 54% and 33%
- Population Hoechst High Intensity Objects (%) [6]: 6% and 3%
- Population Membrane Permeable-Phenotype (%) [6]: 0% and 18%
- Population Mitotic Cells (%) [6]: 32% and 62%
- Population Normal (%) [6]: 93% and 96%
- Population Pyknosed Nuclei (%) [6]: 24% and 33%
- Population Tubulin-Different-Phenotype (%) [6]: 76% and 84%
- Total Cell Count [6]: 162 and 99

SMILES: CC(C)C[C@H](NC(=O)c1cc2ccccc2s1)C(=O)N1CCN(C(=O)[C@H](CO)NS(=O)(=O)c2ccc(Cl)cc2Cl)CC1
- Population Fragmented Nuclei (%) [1]: 14.47% and 9.24%
- Population Healthy Nuclei (%) [1]: 51.57% and 56.52%
- Population Hoechst High Intensity Objects (%) [1]: 0%
- Population Membrane Permeable-Phenotype (%) [1]: 7.32% and 5.77%
- Population Mitochondria Different-Phenotype (%) [1]: 17.07% and 18.27%
- Population Mitotic Cells (%) [1]: 88.89% and 55.56%
- Population Normal (%) [1]: 100%
- Population Pyknosed Nuclei (%) [1]: 33.96% and 34.24%
- Population Tubulin-Different-Phenotype (%) [1]: 35.37% and 45.19%
- Total Cell Count [1]: 159 and 184
- Population Apoptotic (%) [2]: 10.29% and 22.73%
- Population Fragmented Nuclei (%) [2]: 17.22% and 7.1%
- Population Healthy Nuclei (%) [2]: 45% and 56.83%
- Population Hoechst High Intensity Objects (%) [2]: 0%
- Population Membrane Permeable-Phenotype (%) [2]: 19.75% and 36.54%
- Population Mitochondria Different-Phenotype (%) [2]: 58.02% and 50.96%
- Population Mitotic Cells (%) [2]: 89.71% and 77.27%
- Population Normal (%) [2]: 100%
- Population Pyknosed Nuclei (%) [2]: 37.78% and 36.07%
- Population Tubulin-Different-Phenotype (%) [2]: 81.48% and 96.15%
- Total Cell Count [2]: 180 and 183
- Population Fragmented Nuclei (%) [3]: 15.79% and 9.14%
- Population Healthy Nuclei (%) [3]: 54.39% and 66.29%
- Population Hoechst High Intensity Objects (%) [3]: 0%
- Population Membrane Permeable-Phenotype (%) [3]: 9.68% and 7.76%
- Population Mitochondria Different-Phenotype (%) [3]: 10.75% and 17.24%
- Population Mitotic Cells (%) [3]: 96.08% and 48.84%
- Population Normal (%) [3]: 100%
- Population Pyknosed Nuclei (%) [3]: 29.82% and 24.57%
- Population Tubulin-Different-Phenotype (%) [3]: 45.16% and 50%
- Total Cell Count [3]: 171 and 175
- Population Apoptotic (%) [4]: 22.58% and 46.67%
- Population Fragmented Nuclei (%) [4]: 11.67% and 8.33%
- Population Healthy Nuclei (%) [4]: 71.11% and 66.67%
- Population Hoechst High Intensity Objects (%) [4]: 0%
- Population Membrane Permeable-Phenotype (%) [4]: 19.53% and 8.33%
- Population Mitochondria Different-Phenotype (%) [4]: 49.22% and 55.83%
- Population Mitotic Cells (%) [4]: 77.42% and 53.33%
- Population Normal (%) [4]: 100%
- Population Pyknosed Nuclei (%) [4]: 17.22% and 25%
- Population Tubulin-Different-Phenotype (%) [4]: 89.84% and 96.67%
- Total Cell Count [4]: 180
- Population Fragmented Nuclei (%) [5]: 10.05% and 9.68%
- Population Healthy Nuclei (%) [5]: 78.84% and 78.49%
- Population Hoechst High Intensity Objects (%) [5]: 0%
- Population Mitochondria Different-Phenotype (%) [5]: 12.75% and 8.22%
- Population Mitotic Cells (%) [5]: 85.71% and 50%
- Population Normal (%) [5]: 100%
- Population Pyknosed Nuclei (%) [5]: 11.11% and 11.83%
- Population Tubulin-Different-Phenotype (%) [5]: 33.56% and 65.07%
- Total Cell Count [5]: 189 and 186
- Population Apoptotic (%) [6]: 38.89% and 56.52%
- Population Fragmented Nuclei (%) [6]: 11.45% and 11.37%
- Population Healthy Nuclei (%) [6]: 77.71% and 77.73%
- Population Hoechst High Intensity Objects (%) [6]: 0%
- Population Membrane Permeable-Phenotype (%) [6]: 6.2% and 8.54%
- Population Mitochondria Different-Phenotype (%) [6]: 39.53% and 48.78%
- Population Mitotic Cells (%) [6]: 61.11% and 43.48%
- Population Normal (%) [6]: 100%
- Population Pyknosed Nuclei (%) [6]: 10.84% and 10.9%
- Population Tubulin-Different-Phenotype (%) [6]: 82.17% and 96.34%
- Total Cell Count [6]: 166 and 211
